Source: ChEMBL document CHEMBL4680166, “Dual-functional conjugates improving cancer immunochemotherapy by inhibiting tubulin polymerization and indoleamine-2,3-dioxygenase” (Eur J Med Chem, 2020)
One block for each compound: values may come before it. Active and inactive are the calls of the source. The rule behind the calls is not given here.

Legend:
HeLa [1] = assay: Anticancer activity against human HeLa cells assessed as inhibition of cell proliferation measured after 72 hrs by MTT assay; format: functional, cell-based
In short: (§1)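 Cells (A549, PC-3, HeLa, HUVEC) grown in DMEM with 10% FBS at 37 °C, 5% CO₂. Seeded at 5 × 10⁴ cells/well and allowed 24 h to attach, then exposed 72 h to a concentration series from DMSO stocks. MTT was added for 4 h and formazan dissolved in DMSO, read at 490 nm. Survival taken relative to untreated control. IC50 by Bliss method, three repeats.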

HUVEC = assay: Cytotoxicity against HUVEC cells assessed as inhibition of cell proliferation measured after 72 hrs by MTT assay; format: cell-based; settings: Homo sapiens; in short: as §1
A549 = assay: Anticancer activity against human A549 cells assessed as inhibition of cell proliferation measured after 72 hrs by MTT assay; format: functional, cell-based; settings: A549, 72 h; in short: as §1
PC-3 = assay: Anticancer activity against human PC3 cells assessed as inhibition of cell proliferation measured after 72 hrs by MTT assay; format: functional, cell-based; settings: PC-3, 72 h; in short: as §1
HeLa [2] = assay: Induction of apoptosis in human HeLa cells assessed as upregulation of PARP protein expression at 0.5 uM measured after 24 hrs by western blot analysis; format: functional, cell-based
In short: (§2)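 HeLa cells were treated 24 h at 37 °C and lysed in buffer containing PMSF. Protein quantified by BCA, equal amounts separated by SDS-PAGE and transferred to nitrocellulose. Blocked in 5% milk, primary antibodies overnight at 4 °C, peroxidase secondary 2 h at 25 °C. Detection by chemiluminescence, β-actin as loading control.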

HeLa [3] = assay: Induction of cell cycle arrest in human HeLa cells assessed as accumulation at G1 phase at 0.5 uM measured after 24 hrs by propidium iodide/RNAse staining based flow cytometry (reference value: 61.5%); format: functional
[4] = Toxicity in BALB/c nude mouse transfected with human HeLa cells assessed as body weight changes at 30 mg/kg/day, iv for 21 days; format: organism-based; settings: in vivo, 504 h, time 21 day
In short: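 Five-week-old male BALB/c nude mice (18-22 g) were inoculated s.c. in the right armpit with HeLa cells (1 × 10⁷ cells/0.1 mL/mouse). At a tumour volume of 120-150 mm³, mice were randomised, five per group. Dosing was i.v. via the tail vein once daily for 21 days, in Tween 80/physiological saline; controls got an equal volume of saline. Body weight was recorded every 2 days.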

HeLa [5] = assay: Antitumor activity against human HeLa cells xenografted in BALB/c mouse assessed as inhibition of tumor volume at 30 mg/kg/day, iv administered for 21 days by caliper analysis; format: functional; settings: 504 h, time 21 day
In short: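 Male BALB/c nude mice, five weeks old, 18-22 g. Inoculated subcutaneously in the right armpit with 1 × 10⁷ HeLa cells/0.1 mL. At 120-150 mm³, randomized to four groups of five. Once-daily tail-vein injection for 21 days in Tween 80/physiological saline; controls received saline. Tumor volume measured every 2 days by caliper, V = AB²/2.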

HeLa [6] = assay: Induction of apoptosis in human HeLa cells assessed as viable cells at 0.5 uM measured after 24 hrs by Annexin-V-FITC and PI staining based flow cytometry (reference value: 96.3%); format: functional; settings: read-out: Activity
In short: (§3)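 HeLa cells were treated 24 h, washed twice in PBS and resuspended in binding buffer. Stained with annexin V-FITC and PI for 30 min in the dark at room temperature, then analysed by flow cytometry.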

[7] = Toxicity in BALB/c nude mouse transfected with human HeLa cells assessed as kidney damage at 30 mg/kg/day, iv for 21 days by H&E staining based immunohistochemistry; format: organism-based; settings: in vivo, 504 h, time 21 day
In short: (§4)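 HeLa xenografts were grown s.c. in male BALB/c nude mice, which received i.v. tail-vein doses once daily for 21 days in Tween 80/saline vehicle, with saline controls. After 3 weeks the mice were sacrificed. Organs from one mouse per group were fixed in 4% paraformaldehyde, paraffin-embedded and sectioned. Sections were dewaxed, stained with Harris hematoxylin and eosin-phloxine, and examined microscopically for histopathologic changes.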

[8] = Toxicity in BALB/c nude mouse transfected with human HeLa cells assessed as liver damage at 30 mg/kg/day, iv for 21 days by H&E staining based immunohistochemistry; format: organism-based; settings: in vivo, 504 h, time 21 day; in short: as §4
HeLa [9] = assay: Induction of apoptosis in human HeLa cells assessed as down regulation of Bcl-2 protein expression at 0.5 uM measured after 24 hrs by western blot analysis; format: functional, cell-based; in short: as §2
HeLa [10] = assay: Induction of apoptosis in human HeLa cells assessed as mitochondrial membrane potential dissipation by measuring increase in green fluorescence intensity at 0.5 uM incubated for 24 hrs by JC-1 staining based fluorescence microscopic analysis; format: functional, cell-based
HeLa [11] = assay: Induction of apoptosis in human HeLa cells assessed as early apoptotic cells at 0.5 uM measured after 24 hrs by Annexin-V-FITC and PI staining based flow cytometry (reference value: 2.58%); format: functional; in short: as §3
HeLa [12] = assay: Induction of apoptosis in human HeLa cells assessed as upregulation of caspase-3 protein expression at 0.5 uM measured after 24 hrs by western blot analysis; format: functional, cell-based; in short: as §2
HeLa [13] = assay: Inhibition of cell migration in human HeLa cells at 0.5 uM measured after 24 hrs by wound healing assay (reference value: 61%); format: functional
In short: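 Confluent HeLa monolayers were scratched with a pipette tip and washed with ice-cold PBS. Incubated 24 h at 37 °C in DMEM/10% FBS containing compound. Wounds were photographed at 0 and 24 h and migration distance measured manually.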

HeLa [14] = assay: Induction of apoptosis in human HeLa cells assessed as late apoptotic cells at 0.5 uM measured after 24 hrs by Annexin-V-FITC and PI staining based flow cytometry (reference value: 0.199%); format: functional; in short: as §3
[15] = Toxicity in BALB/c nude mouse transfected with human HeLa cells assessed as spleen damage at 30 mg/kg/day, iv for 21 days by H&E staining based immunohistochemistry; format: organism-based; settings: in vivo, 504 h, time 21 day; in short: as §4
HeLa [16] = assay: Induction of cell cycle arrest in human HeLa cells assessed as accumulation at G2/M phase at 0.5 uM measured after 24 hrs by propidium iodide/RNAse staining based flow cytometry (reference value: 10.7%); format: functional
HeLa [17] = assay: Induction of apoptosis in human HeLa cells assessed as necrotic cells at 0.5 uM measured after 24 hrs by Annexin-V-FITC and PI staining based flow cytometry (reference value: 0.956%); format: functional; in short: as §3
[18] = Toxicity in BALB/c nude mouse transfected with human HeLa cells assessed as heart damage at 30 mg/kg/day, iv for 21 days by H&E staining based immunohistochemistry; format: organism-based; settings: in vivo, 504 h, time 21 day; in short: as §4
HeLa [19] = assay: Induction of apoptosis in human HeLa cells assessed as mitochondrial membrane potential dissipation at 0.5 uM incubated for 24 hrs by JC-1 staining based flow cytometry (reference value: 6.6%); format: functional
HeLa [20] = assay: Induction of apoptosis in human HeLa cells assessed as cell membrane integrity loss, chromatin condensation and apoptotic body formation by measuring reduction in green fluorescence intensity at 0.5 uM measured after 24 hrs by AO/EB dual staining based fluorescence microscopy; format: functional
[21] = Toxicity in BALB/c nude mouse transfected with human HeLa cells assessed as lung damage at 30 mg/kg/day, iv for 21 days by H&E staining based immunohistochemistry; format: organism-based; settings: in vivo, 504 h, time 21 day; in short: as §4
HeLa [22] = assay: Induction of cell cycle arrest in human HeLa cells assessed as accumulation at S phase at 0.5 uM measured after 24 hrs by propidium iodide/RNAse staining based flow cytometry (reference value: 27.8%); format: functional
HeLa [23] = assay: Induction of apoptosis in human HeLa cells assessed as upregulation of Bax protein expression at 0.5 uM measured after 24 hrs by western blot analysis; format: functional, cell-based; in short: as §2
HeLa [24] = assay: Induction of apoptosis in human HeLa cells assessed as cell membrane integrity loss, chromatin condensation and apoptotic body formation by measuring strengthened orange fluorescence intensity at 0.5 uM measured after 24 hrs by AO/EB dual staining based fluorescence microscopy; format: functional
HeLa [25] = assay: Inhibition of IDO1 expression in hIFNgamma-stimulated human HeLa cells at 0.5 uM measured after 24 hrs by western blot assay; format: functional; in short: as §2
HeLa [26] = assay: Induction of intracellular reactive oxygen species generation in human HeLa cells at 0.5 uM measured after 24 hrs by DCFH-DA staining based flow cytometry (reference value: 6.47%); format: functional
HeLa [27] = assay: Inhibition of IDO1 expression in hIFNgamma-stimulated human HeLa cells assessed as decrease in kynurenine production at 0.1 uM measured after 48 hrs by reverse-phase HPLC analysis; format: functional
In short: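 HeLa cells were given fresh L-tryptophan-containing medium with hIFN-γ (25 ng/mL) plus compound for 48 h. Collected cells were treated with 20% trichloroacetic acid and centrifuged. Supernatant analysed by reversed-phase HPLC (ODS column, acetonitrile/water, 1.0 mL/min, […]).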

[28] = Antitumor immunity against IFN-gamma stimulated human HeLa cells co-cultured with PHA-M-stimulated human PBMC cells assessed as induction of CD3+ T cell proliferation at 0.1 uM preincubated for 2 days measured after co-culturing with PBMC for 6 days by flow cytometry (reference value: 6 to 6.2%); format: functional; settings: time 8 day

- IC50 (HeLa [1]): 270 nM
- IC50 (A549): 450 nM
- IC50 (PC-3): 620 nM
SMILES: COc1ccc(/C=C\c2cc(OC)c(OC)c(OC)c2)cc1OC(=O)CCC(=O)n1cc(C2CC(=O)NC2=O)c2cc(F)ccc21 (stereo not given)
- IC50 (HUVEC): 2270 nM

- IC50 (HeLa [1]): 350 nM
- IC50 (A549): 550 nM
- IC50 (PC-3): 640 nM
SMILES: COc1ccc(/C=C/C(=O)c2cc(OC)c(OC)c(OC)c2)cc1O
- IC50 (HUVEC): 1240 nM

- IC50 (HeLa [1]): 480 nM
- IC50 (A549): 710 nM
- IC50 (PC-3): 620 nM
SMILES: COc1ccc(/C=C/C(=O)c2cc(OC)c(OC)c(OC)c2)cc1OC(=O)c1cccc(Cn2cc(CCOC(=O)[C@H](N)Cc3cn(C)c4ccccc34)nn2)c1
- IC50 (HUVEC): 3730 nM

- IC50 (HeLa [1]): 390 nM
- IC50 (A549): 950 nM
- IC50 (PC-3): 850 nM
SMILES: COc1ccc(/C=C\c2cc(OC)c(OC)c(OC)c2)cc1OC(=O)c1cccc(Cn2cc(CCOC(=O)CCC(=O)n3cc(C4CC(=O)NC4=O)c4cc(F)ccc43)nn2)c1 (stereo not given)
- IC50 (HUVEC): 4490 nM

- IC50 (HeLa [1]): 330 nM
- IC50 (A549): 530 nM
- IC50 (PC-3): 580 nM
SMILES: COc1ccc(/C=C\c2cc(OC)c(OC)c(OC)c2)cc1OCCCOC(=O)[C@H](N)Cc1cn(C)c2ccccc12
- IC50 (HUVEC): 3110 nM
- inhibition (HeLa [25]): Active

Second part, the compound before the results:

SMILES: COc1ccc(/C=C/C(=O)c2cc(OC)c(OC)c(OC)c2)cc1OC(=O)c1cccc(Cn2cc(CCOC(=O)CCC(=O)n3cc(C4CC(=O)NC4=O)c4cc(F)ccc43)nn2)c1 (stereo not given)
- IC50 (HeLa [1]): 490 nM
- IC50 (HUVEC): 7190 nM
- IC50 (A549): 970 nM
- IC50 (PC-3): 1560 nM

SMILES: COc1ccc(/C=C\c2cc(OC)c(OC)c(OC)c2)cc1O [COMBRETASTATIN A4]
- IC50 (HeLa [1]): 210 nM
- Activity (HeLa [2]): Active
- IC50 (HUVEC): 980 nM
- Activity (HeLa [3]): 4.65%
- Activity [4]: Non-Toxic
- inhibition in vivo at 30 mg/kg/day (HeLa [5]): 57.6%
- viability at 0.5 µM (HeLa [6]): 63.3%
- Activity [7]: Non-Toxic
- Activity [8]: Non-Toxic
- Activity (HeLa [9]): Active
- Activity (HeLa [10]): Active
- Activity (HeLa [11]): 25%
- Activity (HeLa [12]): Active
- inhibition at 0.5 µM (HeLa [13]): 79%
- Activity (HeLa [14]): 10.3%
- Activity [15]: Non-Toxic
- Activity (HeLa [16]): 66.57%
- Activity (HeLa [17]): 1.44%
- Activity [18]: Non-Toxic
- Activity (HeLa [19]): 54.2%
- Activity (HeLa [20]): Active
- Activity [21]: Non-Toxic
- Activity (HeLa [22]): 28.77%
- Activity (HeLa [23]): Active
- Activity (HeLa [24]): Active
- inhibition (HeLa [25]): inactive
- IC50 (A549): 470 nM
- Activity (HeLa [26]): 21.8%
- IC50 (PC-3): 400 nM

SMILES: COc1ccc(/C=C\c2cc(OC)c(OC)c(OC)c2)cc1OC(=O)[C@H](N)Cc1cn(C)c2ccccc12
- IC50 (HeLa [1]): 430 nM
- IC50 (HUVEC): 2530 nM
- inhibition (HeLa [25]): Active
- IC50 (A549): 680 nM
- IC50 (PC-3): 720 nM

SMILES: COc1ccc(/C=C/C(=O)c2cc(OC)c(OC)c(OC)c2)cc1OC(=O)CCC(=O)n1cc(C2CC(=O)NC2=O)c2cc(F)ccc21 (stereo not given)
- IC50 (HeLa [1]): 370 nM
- IC50 (HUVEC): 4760 nM
- IC50 (A549): 1280 nM
- IC50 (PC-3): 1390 nM

SMILES: Cn1cc(C[C@@H](N)C(=O)O)c2ccccc21 [INDOXIMOD]
- IC50 (HeLa [1]): > 100000 nM
- inhibition (HeLa [27]): Active
- IC50 (HUVEC): > 100000 nM
- inhibition (HeLa [25]): Active
- IC50 (A549): > 100000 nM
- Activity [28]: 17.8%
- IC50 (PC-3): > 100000 nM
